Activity calls are given as the source filed them. The rule behind the calls is not given here.
Assays:
Rattus norvegicus [1] = test: Compound tested for % reversal of DOPA accumulation at an intraperitoneal dose of 30 mg/kg; Inactive; format: functional, organism-based; set-up: dose 30 mg/kg
Summary of the method: (§1)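 Rats dosed 1 h before sacrifice, with GBL (750 mg/kg ip) at 30 min and NSD 1015 (100 mg/kg ip) at 25 min before sacrifice. Striatal DOPA measured by HPLC with electrochemical detection. Value is percent reversal of the GBL-induced DOPA rise.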

[2] = target: Dopamine receptor (Rattus norvegicus) (UniProt P25115+P19020+P30729+P18901+P61169); test: Inhibitory binding activity against dopamine receptor in rat striatal membranes using [3H]HAL as the radioligand.; format: cell membranes; set-up: concentration or dose not given beside the values; conditions: Striatum; Membrane; concentration not given here
Summary of the method: (§2)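 [3H]Haloperidol displacement from rat striatal DA receptors, run in duplicate. IC50 obtained by nonlinear regression from four to five concentrations.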

Mus musculus [3] = test: Inhibition of mouse intraperitoneally.; format: functional; conditions: ip
Summary of the method: (§3)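 Inhibition of exploratory locomotor activity, scored together with motor coordination (ataxia). ED50 generated from four to five doses, with 5–12 animals per dose.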

Rattus norvegicus [4] = test: Inhibition of rat locomotor activity after being administered perorally.; format: functional; conditions: po; summary of the method: as §3
Rattus norvegicus [5] = test: Compound tested for % reversal of DOPA accumulation at an intraperitoneal dose of 30 mg/kg.; format: functional; summary of the method: as §1
Rattus norvegicus [6] = test: Percentage of rats showing signs of stereotyped behavior at 0.3 mg/kg subcutaneous dose and animals observed for 60 min postdose.; format: functional
Rattus norvegicus [7] = test: Compound tested for its effective dose to inhibit rat locomotor activity after sc administration of the compound.; format: functional
Summary of the method: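 Rats dosed sc, with locomotor activity recorded for 30 min immediately after dosing. ED50 generated from four to five doses using 5–12 animals per dose, reported with ±95% confidence limits.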

Rattus norvegicus [8] = test: Compound tested for % inhibition of DA neuronal firing at an intraperitoneal dose of 2.5 mg/kg.; format: functional; conditions: ip
Mus musculus [9] = test: Compound was tested for inhibition of mouse locomotor activity after being administered intraperitoneally.; conditions: ip
Rattus norvegicus [10] = test: Compound tested for its effect on reversal of 6-OHDA induced depression in rats after sc administration.; format: functional
Summary of the method: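 Rats lesioned at least 1 month earlier with 6-OHDA (20 μg icv) plus pargyline (50 mg/kg ip) and desipramine (25 mg/kg ip), giving about 90% brain DA depletion. Drug given sc, then locomotor activity recorded for 30 min from dosing. ED200 estimated from three or four doses, six rats per dose.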

Rattus norvegicus [11] = test: Percentage of rats showing signs of stereotyped behavior at 30 mg/kg peroral dose and animals observed for 60 min postdose.; format: functional; conditions: route oral
Rattus norvegicus [12] = test: Percentage of rats showing signs of stereotyped behavior at 15 mg/kg peroral dose and followed 1 hr later by 10 mg/kg sc of SKF-38393 and animals observed for 60 min postdose before being; format: functional
Summary of the method: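 Part 2: oral dose given to naive rats, six per dose, followed 1 h later by SKF 38393 (10 mg/kg sc). Stereotypy (repetitive rearing, head-swaying, sniffing, licking, gnawing lasting ≥5 s) rated over 60 min. Reported as percent of rats affected.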

Dopamine receptor = test: Compound was tested for inhibitory binding activity against Dopamine receptor in rat striatal membranes using [3H]HAL as the radioligand.; format: cell membranes, Striatum, Membrane; summary of the method: as §2
[13] = Compound tested for its liability for extrapyramidal side effects (EPS) in terms of no. of animals showing signs of EPS/no. of animals tested upon peroral administration at a dose of 2.5 mg/Kg; 3/3; format: functional
[14] = Compound was tested for its inhibition of Sidman avoidance after peroral administration in Squirrel monkeys.; format: functional; conditions: po
Summary of the method: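 Sidman avoidance in mature squirrel monkeys, oral dosing. ED50 ± SEM generated from three doses, four animals per dose.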

Rattus norvegicus [15] = test: Percentage of rats showing signs of stereotyped behavior at 30 mg/kg subcutaneous dose and animals observed for 30 min postdose.; format: functional
Rattus norvegicus [16] = test: Percentage of rats showing signs of stereotyped behavior at 30 mg/kg subcutaneous dose and followed 1 hr later by 10 mg/kg sc of SKF-38393 and animals observed for 30 min postdose before being; format: functional
Summary of the method: (§4)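 Naive rats, six per dose, received compound, then SKF 38393 (10 mg/kg sc) 1 h later. They were rated for repetitive rearing, head-swaying, sniffing, licking and gnawing of at least 5 s duration. Result given as the percentage of rats showing stereotypy.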

Rattus norvegicus [17] = test: Effect on DOPA accumulation level at an intraperitoneal dose of 30 mg/kg in rat.; format: functional
Rattus norvegicus [18] = test: Compound tested for % reversal of DOPA accumulation at an intraperitoneal dose of 30 mg/kg. Negative value in parenthesis indicates further % increase in DOPA levels over GBL-induced increase.; format: functional; summary of the method: as §1
Rattus norvegicus [19] = test: Effect on DOPA accumulation level at an intraperitoneal dose of 0.5 mg/kg in rat; format: functional
Rattus norvegicus [20] = test: Compound was tested for inhibition of […] locomotor activity after being administered perorally.; format: functional; conditions: po
Summary of the method: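 Mice dosed orally and scored for inhibition of exploratory locomotor activity, with motor coordination (ataxia) also checked. ED50 generated from four to five doses using 5–12 animals per dose.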

Rattus norvegicus [21] = test: Percentage of rats showing signs of stereotyped behavior at 30 mg/kg peroral dose and followed 1 hr later by 10 mg/kg sc of SKF-38393 and animals observed for 60 min postdose before being; format: functional; summary of the method: as §4
Rattus norvegicus [22] = test: Percentage of rats showing signs of stereotyped behavior at 55 mg/kg peroral dose and followed 1 hr later by 10 mg/kg sc of SKF-38393 and animals observed for 60 min postdose before being; format: functional; summary of the method: as §4
Rattus norvegicus [23] = test: Percentage of rats showing signs of stereotyped behavior at 110 mg/kg peroral dose and animals observed for 60 min postdose.; format: functional; conditions: route oral

SMILES: Cc1ccc(N2CCN(CCCOc3ccc4c(=O)ccoc4c3)CC2)cc1
- % reversal (Rattus norvegicus [1]): inactive
- inhibition [2]: 36%

SMILES: O=c1ccoc2cc(OCCCN3CCc4c(oc5ccccc45)C3)ccc12
- ED50 (Mus musculus [3]): 13.5 mg/kg
- ED50 (Rattus norvegicus [4]): > 30 mg/kg
- inhibition [2]: 8%
- Reversal (Rattus norvegicus [5]): 29%

SMILES: O=c1ccoc2cc(OCCCN3CCN(c4ccccc4Cl)CC3)ccc12
- inhibition [2]: 59%

SMILES: Cc1cccc(N2CCN(CCCOc3ccc4c(=O)ccoc4c3)CC2)c1C
- inhibition [2]: 0%

SMILES: O=c1ccoc2cc(OCCCN3CCN(c4cccc(O)c4)CC3)ccc12
- inhibition [2]: 29%

SMILES: COc1ccccc1N1CCN(CCCOc2ccc3c(=O)ccoc3c2)CC1
- inhibition [2]: 48%

SMILES: O=c1ccoc2cc(OCCCN3CCN(c4ncccn4)CC3)ccc12
- ED50 (Mus musculus [3]): 12.4 mg/kg
- ED50 (Rattus norvegicus [4]): 15.6 mg/kg
- inhibition [2]: 0%

SMILES: CN1CCc2cccc3c2[C@H]1Cc1ccc(O)c(O)c1-3 [APOMORPHINE]
- ED50 (Mus musculus [3]): 6.4 mg/kg
- Animals (Rattus norvegicus [6]): 100%
- ED50 (Rattus norvegicus [7]): 0.03 mg/kg
- inhibition in vivo at 2.5 mg/kg (Rattus norvegicus [8]): 100%
- ED50 (Mus musculus [9]): > 30 mg/kg
- ED200 (Rattus norvegicus [10]): 0.005 mg/kg
- Reversal (Rattus norvegicus [5]): 104%

SMILES: O=c1ccoc2ccc(OCCCCN3CCN(c4ccccc4)CC3)cc12
- inhibition [2]: 73%
- Animals (Rattus norvegicus [11]): 0%
- Animals (Rattus norvegicus [12]): 0%
- inhibition in vivo at 2.5 mg/kg (Rattus norvegicus [8]): 94%
- Reversal (Rattus norvegicus [5]): 84%

SMILES: O=c1ccoc2ccc(OCCCCN3CCN(c4ncccn4)CC3)cc12
- ED50 (Mus musculus [3]): 3.6 mg/kg
- ED50 (Rattus norvegicus [4]): 8.2 mg/kg
- IC50 (Dopamine receptor): 349 nM
- inhibition in vivo at 2.5 mg/kg (Rattus norvegicus [8]): 100%
- Reversal (Rattus norvegicus [5]): 100%

SMILES: Cc1ccc(N2CCN(CCCOc3ccc4c(=O)ccoc4c3)CC2)cc1C
- inhibition [2]: 41%
- Reversal (Rattus norvegicus [5]): -29%

SMILES: Nc1cccc(OCCCN2CCN(c3ccccc3)CC2)c1
- ED50 (Mus musculus [3]): 1.3 mg/kg

SMILES: O=C1CN(CCCOc2ccc3c(=O)ccoc3c2)CC(=O)N1c1ccccc1
- ED50 (Mus musculus [3]): > 30 mg/kg
- inhibition [2]: 0%

SMILES: O=c1ccoc2cc(OCCCN3CCN(Cc4ccccc4)CC3)ccc12
- ED50 (Mus musculus [3]): > 30 mg/kg
- inhibition [2]: 31%

SMILES: O=c1ccoc2cc(OCCCN3CCCN(c4ccccc4)CC3)ccc12
- ED50 (Mus musculus [3]): > 30 mg/kg
- IC50 (Dopamine receptor): 884 nM

SMILES: CCN(CCCOc1ccc2c(=O)ccoc2c1)CCCc1ccccc1
- ED50 (Mus musculus [3]): > 30 mg/kg
- inhibition [2]: 26%

SMILES: CSc1ccc2c(c1)N(CCC1CCCCN1C)c1ccccc1S2 (configuration not stated) [THIORIDAZINE]
- EPS [13]: 3
- ED50 [14]: 3.9 mg/kg

SMILES: O=c1ccoc2cc(OCCCN3CCN(c4cnccn4)CC3)ccc12
- ED50 (Mus musculus [3]): 26.3 mg/kg
- inhibition [2]: 17%

SMILES: CCCN1CCCC(c2ccccc2)C1 (single isomer, unassigned; (+))
- ED50 (Rattus norvegicus [7]): 3 mg/kg
- Animals (Rattus norvegicus [15]): 16%
- ED200 (Rattus norvegicus [10]): 0.48 mg/kg
- Animals (Rattus norvegicus [16]): 100%

SMILES: O=c1ccoc2cc(OCCCN3CCC(c4ccccc4)CC3)ccc12
- inhibition [2]: 40%

SMILES: Cc1ccccc1N1CCN(CCCOc2ccc3c(=O)ccoc3c2)CC1
- % reversal (Rattus norvegicus [1]): inactive
- ED50 (Rattus norvegicus [4]): > 30 mg/kg
- inhibition [2]: 29%

SMILES: O=c1ccoc2cc(OCCCCN3CCN(c4ccccc4)CC3)ccc12
- inhibition [2]: 74%
- Reversal (Rattus norvegicus [5]): 63%

SMILES: O=c1ccoc2cc(OCCCN3CCN(c4ccc(Cl)c(Cl)c4)CC3)ccc12
- ED50 (Mus musculus [3]): 14 mg/kg
- inhibition [2]: 23%

SMILES: O=c1ccoc2cc(OCCCN3CCC=C(c4ccccc4)C3)ccc12
- ED50 (Mus musculus [3]): 30.3 mg/kg
- IC50 (Dopamine receptor): 243 nM

SMILES: O=c1ccoc2cc(OCCCN3CCN(c4ccc(F)cc4)CC3)ccc12
- inhibition [2]: 24%
- DOPA level (Rattus norvegicus [17]): 1.36 µg/g
- Reversal (Rattus norvegicus [18]): -42%

SMILES: O=c1ccoc2cc(OCCCN3CCN(c4ccccc4)CC3)ccc12
- inhibition [2]: 20%
- inhibition in vivo at 2.5 mg/kg (Rattus norvegicus [8]): 68%
- Reversal (Rattus norvegicus [5]): 56%

SMILES: COc1ccc(N2CCN(CCCOc3ccc4c(=O)ccoc4c3)CC2)cc1
- inhibition [2]: 25%

SMILES: Cc1cccc(N2CCN(CCCOc3ccc4c(=O)ccoc4c3)CC2)c1
- % reversal (Rattus norvegicus [1]): inactive
- inhibition [2]: 38%

SMILES: O=c1ccoc2cc(OCCCN3CCN(c4ccc(Cl)cc4)CC3)ccc12
- % reversal (Rattus norvegicus [1]): inactive
- inhibition [2]: 10%

SMILES: O=C(CCCN1CCC(O)(c2ccc(Cl)cc2)CC1)c1ccc(F)cc1 [HALOPERIDOL]
- DOPA level (Rattus norvegicus [19]): 2.72 µg/g

SMILES: C1=C(c2ccccc2)CCN(CCCCc2c[nH]c3ccccc23)C1
- ED50 (Mus musculus [3]): 0.1 mg/kg
- ED50 (Rattus norvegicus [20]): 4.8 mg/kg
- Animals (Rattus norvegicus [11]): 0%
- ED50 (Rattus norvegicus [7]): 4.69 mg/kg
- Animals (Rattus norvegicus [21]): 0%
- ED200 (Rattus norvegicus [10]): 0.29 mg/kg

SMILES: O=c1ccoc2cccc(OCCCN3CCN(c4ccccc4)CC3)c12
- % reversal (Rattus norvegicus [1]): inactive
- ED50 (Rattus norvegicus [4]): > 30 mg/kg
- inhibition [2]: 9%

SMILES: O=c1ccoc2cc(OCCCN3CC=C(c4ccccc4)CC3)ccc12
- ED50 (Rattus norvegicus [4]): 5.5 mg/kg
- Animals (Rattus norvegicus [22]): 0%
- inhibition in vivo at 2.5 mg/kg (Rattus norvegicus [8]): 90%
- Animals (Rattus norvegicus [23]): 0%
- Reversal (Rattus norvegicus [5]): 54%

SMILES: O=c1ccoc2cc(OCCCN3CCc4[nH]c5ccc(F)cc5c4C3)ccc12
- ED50 (Mus musculus [3]): 7.5 mg/kg
- ED50 (Rattus norvegicus [4]): 5.5 mg/kg
- Reversal (Rattus norvegicus [5]): -44%

SMILES: O=c1ccoc2cc(OCCCN3CCc4ccccc4C3)ccc12
- ED50 (Mus musculus [3]): 30 mg/kg
- inhibition [2]: 50%

SMILES: O=c1ccoc2cc(OCCCN3CCN(c4cccc(Cl)c4)CC3)ccc12
- inhibition [2]: 35%
- Reversal (Rattus norvegicus [18]): -26%

Source: ChEMBL document CHEMBL1125728, “Dopamine autoreceptor agonists as potential antipsychotics. 2. (Aminoalkoxy)-4H-1-benzopyran-4-ones” (J Med Chem, 1991)
